# According to publication PMC7668563 (International journal of molecular biology (Edmond, Okla.), 2020):
# Legend:
# [1] = test system: human colorectal adenocarcinoma cell line, HT-29; experiment: MTT cell viability assay on HT-29, 72 h exposure; assay type: cell-based; settings: read-out: IC50 (±SD), HT-29, HT-29, 72 h of exposure
# Procedure, shortened: (§1)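 HT-29 was grown in McCoy's 5A with 10% FBS. MCF-7 was grown in MEM with 10% FBS and 0.01 mg/mL insulin. Both were kept at 37°C, 5% CO2, trypsinized at 70–80% confluency and seeded at 1.5×10^4 cells/well for 24 h. Cells were then exposed for 72 h to test compound in 5% DMSO/95% medium, with DMSO-medium controls. MTT was added as a 2.67 mg/mL solution for 2 h. Formazan was dissolved in 10% Triton X-100/isopropanol and read at A570 minus A620. IC50 came from a sigmoidal fit of viability vs log concentration, eight replicas, triplicate, ±SD.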
# [2] = biological target: T1, apo-human transferrin (apo-hTf) (Homo sapiens, UniProt P02787); experiment: Thermodynamic parameters of apo-hTf complex formation; assay type: binding
# Procedure, shortened: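 Ksv values were obtained from apo-hTf fluorescence quenching at pH 7.4 at 296, 303, 310 and 317 K. ΔH°, ΔS° and ΔG° were derived from linear regression of ln(Ksv) vs 1/T (Van't Hoff equation).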
# [3] = biological target: T1, apo-human transferrin (apo-hTf); experiment: UV-Vis absorbance titration of apo-hTf; assay type: binding
# [4] = biological target: T1, apo-human transferrin (apo-hTf); experiment: Far-UV circular dichroism titration of apo-hTf, secondary structure content
# Procedure, shortened: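 Apo-hTf (4.0×10−7 mol L−1) in 2 mM Tris-HCl pH 7.4 was titrated with a 1.0×10−3 mol L−1 stock of test compound in Tris-HCl/2% DMSO, to final 0–2.4×10−6 mol L−1. Far-UV CD was recorded from 190–250 nm under nitrogen in a 1.0 cm cell: six scans at 100 nm/min. Baseline was buffer ± DMSO at room temperature. α-Helix was derived from MRE at 208 nm; β-sheet and random coil by the CD-RRG method.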
# [5] = biological target: T1, apo-human transferrin (apo-hTf); experiment: Fluorescence quenching of apo-hTf; assay type: binding; settings: for biomolecular quenching rate constant kq: kq=Ksv/τ0; for Stern-Volmer quenching constant Ksv / number of binding sites n: pH 7.4; for quenching association constant Ka: pH 7.4, modified Stern-Volmer
# Procedure, shortened: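 Intrinsic fluorescence of apo-hTf in Tris-HCl pH 7.4 was titrated with test compound (Tris-HCl/2% DMSO). Conditions: excitation 280 nm, emission 290–500 nm, slits 10/5 nm, 1.0 cm quartz cell, at 296, 303, 310 and 317 K, triplicate titrations. Intensities were corrected for inner filter effect using absorbances at excitation and emission wavelengths. Ksv came from Stern-Volmer plots of F0/F vs [Q]; kq = Ksv/τ0 (τ0 ~1.0×10−8); Ka and n came from the modified Stern-Volmer equation.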
# [6] = test system: human breast adenocarcinoma cell line, MCF-7; experiment: MTT cell viability assay on MCF-7, 72 h exposure; assay type: cell-based; settings: MCF-7, 72 h of exposure
# Procedure, shortened: as §1
# [7] = biological target: T1, apo-human transferrin (apo-hTf); experiment: Fluorescence resonance energy transfer; assay type: binding
# Procedure, shortened: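 Emission spectrum of 1.0×10−5 mol L−1 apo-hTf and absorption spectrum of 1.0×10−5 mol L−1 test compound were recorded in 20 mM Tris-HCl pH 7.4 at room temperature, 260–450 nm, and their spectral overlap determined. E was calculated from apo-hTf fluorescence without and with equimolar test compound. R0 and donor–acceptor distance r came from Förster equations.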
# T1 sequence (P02787 20-698): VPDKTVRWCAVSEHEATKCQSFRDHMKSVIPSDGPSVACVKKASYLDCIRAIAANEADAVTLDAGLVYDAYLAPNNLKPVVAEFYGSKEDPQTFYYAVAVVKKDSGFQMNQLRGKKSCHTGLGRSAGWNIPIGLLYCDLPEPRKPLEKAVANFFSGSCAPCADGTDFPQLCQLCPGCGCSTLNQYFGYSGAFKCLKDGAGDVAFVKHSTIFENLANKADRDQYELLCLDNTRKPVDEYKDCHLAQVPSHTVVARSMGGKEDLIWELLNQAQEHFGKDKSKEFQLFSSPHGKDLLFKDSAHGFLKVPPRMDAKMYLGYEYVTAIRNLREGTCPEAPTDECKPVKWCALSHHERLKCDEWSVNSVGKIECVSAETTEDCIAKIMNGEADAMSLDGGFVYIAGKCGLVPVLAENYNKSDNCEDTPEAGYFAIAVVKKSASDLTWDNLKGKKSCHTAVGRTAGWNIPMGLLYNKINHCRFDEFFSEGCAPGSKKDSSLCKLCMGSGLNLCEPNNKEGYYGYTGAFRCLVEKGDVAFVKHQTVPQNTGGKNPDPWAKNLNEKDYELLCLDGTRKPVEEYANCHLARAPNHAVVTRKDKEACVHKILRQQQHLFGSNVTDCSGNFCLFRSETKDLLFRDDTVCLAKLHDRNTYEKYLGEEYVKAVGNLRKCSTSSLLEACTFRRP
smiles,measurement,setting,value
[Cl-].[Cl-].[Hf+4].c1cc[cH-]c1.c1cc[cH-]c1 [Cp2HfCl2],IC50,[1],564 µM
same,∆G°,[2]; 296 K,-4.443 kcal/mol
same,∆G°,[2]; 303 K,-4.45 kcal/mol
same,∆G°,[2]; 310 K,-4.46 kcal/mol
same,∆G°,[2]; 317 K,-4.469 kcal/mol
same,∆H°,"[2]; pH 7.4, from Ksv at 296-317 K",-4.08 kcal/mol
same,∆S°,"[2]; pH 7.4, from Ksv at 296-317 K",5.13 J/mol K
same,Ka at 280 nm,[3]; absorbance at 280 nm,2110 M⁻¹
same,"Association constants, Ka, 280 nm","[3]; absorbance of apo-hTf at 280 nm, pH 7.4",2.11 10^3 M^−1
same,other secondary structure content of apo-hTf,[4]; compound concentration 0.4 (M),19.1%
same,random coil content of apo-hTf,[4]; compound concentration 0.4 (M),33.7%
same,α-helix content of apo-hTf,[4]; compound concentration 0.4 (M),29.7%
same,β-sheet content of apo-hTf,[4]; compound concentration 0.4 (M),17.5%
same,other secondary structure content of apo-hTf,[4]; compound concentration 0.8 (M),19.1%
same,random coil content of apo-hTf,[4]; compound concentration 0.8 (M),33.8%
same,α-helix content of apo-hTf,[4]; compound concentration 0.8 (M),29.5%
same,β-sheet content of apo-hTf,[4]; compound concentration 0.8 (M),17.6%
same,other secondary structure content of apo-hTf,[4]; compound concentration 1.2 (M),19.2%
same,random coil content of apo-hTf,[4]; compound concentration 1.2 (M),33.8%
same,α-helix content of apo-hTf,[4]; compound concentration 1.2 (M),29.3%
same,β-sheet content of apo-hTf,[4]; compound concentration 1.2 (M),17.7%
same,other secondary structure content of apo-hTf,[4]; compound concentration 1.6 (M),19.1%
same,random coil content of apo-hTf,[4]; compound concentration 1.6 (M),34%
same,α-helix content of apo-hTf,[4]; compound concentration 1.6 (M),29.1%
same,β-sheet content of apo-hTf,[4]; compound concentration 1.6 (M),17.8%
same,other secondary structure content of apo-hTf,[4]; compound concentration 2 (M),19.1%
same,random coil content of apo-hTf,[4]; compound concentration 2 (M),34%
same,α-helix content of apo-hTf,[4]; compound concentration 2 (M),29%
same,β-sheet content of apo-hTf,[4]; compound concentration 2 (M),17.9%
same,other secondary structure content of apo-hTf,[4]; compound concentration 2.4 (M),19.2%
same,random coil content of apo-hTf,[4]; compound concentration 2.4 (M),34.1%
same,α-helix content of apo-hTf,[4]; compound concentration 2.4 (M),28.7%
same,β-sheet content of apo-hTf,[4]; compound concentration 2.4 (M),18%
same,biomolecular quenching rate constant kq,[5]; 296 K,1.97e+11 M⁻¹ s⁻¹
same,Stern-Volmer quenching constant Ksv,[5]; 296 K,1970 M⁻¹
same,number of binding sites n,[5]; 296 K,1.15
same,quenching association constant Ka,[5]; 296 K,8900 M⁻¹
same,biomolecular quenching rate constant kq,[5]; 303 K,1.57e+11 M⁻¹ s⁻¹
same,Stern-Volmer quenching constant Ksv,[5]; 303 K,1570 M⁻¹
same,number of binding sites n,[5]; 303 K,1.17
same,quenching association constant Ka,[5]; 303 K,8100 M⁻¹
same,biomolecular quenching rate constant kq,[5]; 310 K,1.36e+11 M⁻¹ s⁻¹
same,Stern-Volmer quenching constant Ksv,[5]; 310 K,1360 M⁻¹
same,number of binding sites n,[5]; 310 K,1.18
same,quenching association constant Ka,[5]; 310 K,7500 M⁻¹
same,biomolecular quenching rate constant kq,[5]; 317 K,1.24e+11 M⁻¹ s⁻¹
same,Stern-Volmer quenching constant Ksv,[5]; 317 K,1240 M⁻¹
same,number of binding sites n,[5]; 317 K,1.19
same,quenching association constant Ka,[5]; 317 K,7000 M⁻¹
same,"IC50 (±SD), MCF-7",[6],proliferative activity
same,"IC50 (±SD), MCF-7",[6]; listed as Cp^2HfCl^2,Proliferative
same,Förster critical energy transfer distance R0,"[7]; k^2=2/3, n=1.336, ØD=0.118",6.91 nm
same,binding distance r (donor-acceptor),"[7]; k^2=2/3, n=1.336, ØD=0.118",9.47 nm
same,efficiency of energy transfer E,"[7]; room temperature, 1.0×10^−5 mol L^−1 each",0.131
